# Source: PubChem (several laboratories)
# Sampled rows, rich in hits. Any-hit rate of the full collection: about 2.9%.
# IMP-1 inhibitor: inhibitors of Pseudomonas aeruginosa IMP-1 metallo-beta-lactamase; purified IMP-1, nitrocefin hydrolysis, epi-absorbance fluorescence; inhibition, % at 5.6 µM; 290,000 tested, 0.45% active;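 active = inhibition above the mean plus 3 SD of all compounds in the same screening run, cut at about 4.5% in these data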;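 note: 0% = IMP-1 with DMSO and 100% = DMSO wells lacking enzyme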
#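 assay system = purified recombinant IMP-1 metallo-beta-lactamase enzyme | schedule = 15 min preincubation plus 25 min reaction at 25 °C | signal = Epi-absorbance fluorescence, 480 nm excitation, 530 nm emission | read-out basis = percent inhibition from optical density relative to buffer-blank wells | controls = IMP-1 with DMSO as 0%, enzyme-free DMSO as 100%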
# NALP3 yeast inh: inhibitors of NALP3 inflammasome in yeast; inhibition, % at 10 µM; Yeast reconstituted NLRP3/ASC/caspase-1, beta-gal luminescence, 24 h; 330,000 tested, 0.39% active;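 active = inhibition of 50% or more; inactive = inhibition below 50%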;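 note: plate controls were induced DMSO wells for no effect and uninduced yeast grown without galactose for full effect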
# Mot1-301 SUMO: inhibitors of SUMOylation pathway: yeast Mot1-301 growth rescue. growth rescue, % at 18.8 µM. S. cerevisiae Mot1-301 growth rescue, ATP luminescence, 38.5C; percent above DMSO median, 100 means doubled. 320,000 tested, 1% active;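 active = every valid replicate shows activation above 250% relative to neutral control wells; inactive = the rest, any valid replicate at or below 250%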;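 note: OY570 slx delta 5 strain wells were the positive control but not used for scaling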
# NALP1 inh: inhibitors of NALP1 inflammasome in yeast; AID 2071; 280,000 tested, 0.61% active; inhibition, % at 10 µM; S. cerevisiae NALP1/ASC/caspase-1 growth, X-gal OD620, 72 h; in the data active = inhibition mostly above about 24%, no sharp cut-off; inactive = mostly below about 32%
# VIM-2 inh: inhibitors of Pseudomonas aeruginosa VIM-2 metallo-beta-lactamase; purified VIM-2, nitrocefin hydrolysis, epi-absorbance fluorescence; 290,000 tested, 0.89% active; AID 1527; inhibition, % at 5.6 µM;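 active = inhibition above the mean of all tested compounds plus 3 SD, cutoff set per screening run, cut at about 7.5% in these data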;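 note: red hydrolysis product quenches plate fluorescence so inhibitors raise well fluorescence; 0% = enzyme with DMSO and 100% = DMSO without enzyme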
# PolyA inhibitor: inhibitors of polyadenylation in S. cerevisiae. S. cerevisiae SKY197-pL101 polyadenylation reporter, beta-gal luminescence; efflux-impaired pdr1/pdr3 knockout yeast; score 100 = 6 SD above DMSO. activity score, % at 12 µM. 300,000 tested, 0.02% active. AID 1875;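 active = lowest replicate activity score at least 50, where 100 means six control SD above control mean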;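 note: yeast exposed to compound for 9 h at 30 °C; higher score means more reporter readthrough which indicates perturbed polyadenylation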
# Active calls of the source: *; · = not tested or not shown; + = active, no number.
SMILES,IMP-1 inhibitor,NALP3 yeast inh,Mot1-301 SUMO,NALP1 inh,VIM-2 inh,PolyA inhibitor
COc1ccc2c(c1)c(=O)oc1cc3occ(C(C)(C)C)c3cc12,22*,-3,278,13,1,-8
C=CCn1c2ccccc2c2nnc(SCCN3CCOCC3)nc21,-2,15,-4,0,12*,4
COc1cc(/C=N/Nc2ncnc3sc4c(c23)CCC4)ccc1O,-1,·,·,·,10*,-32
CCCc1nc2c([nH]1)c(=O)n(C)c(=O)n2C,-3,2,-6,13,-2,23
COc1ccc(C(C[N+](=O)[O-])c2c(C)[nH]c3ccccc23)cc1OC (stereo not drawn),13*,28,65,44,0,-2
CS(=O)(=O)N1CCC(C(=O)N2CCc3ccccc3C2)CC1,-3,11,-13,3,-2,-1
COc1cc2cc(C(=O)N(C)C3CCS(=O)(=O)C3)[nH]c2cc1OC (stereo not drawn),-5,7,-3,14,8.1*,0
Cc1ccc(S(=O)(=O)CC(=O)Nc2ccc3nc(C)sc3c2)cc1,-3,10,-7,1,-1,-5
CCOc1ccc(C(=O)COC(=O)c2cc(=O)[nH]c3ccccc23)cc1,·,5,-10,·,·,-5
CC(C)Cn1c(-c2ccc(F)cc2)n[nH]c1=S,0,0,8,-15,4,-6
O=C(C1=C(O)C(=O)N(CC2CCCO2)C1c1ccccc1F)c1ccco1 (stereo not drawn),0,0,-6,1,0,3
Cc1c(C)c2c(OCC(=O)N3CCC(O)CC3)cc3c(c2oc1=O)CCC(C)(C)O3,-1,5,-12,24,4,-13
COc1cc(-c2nc3ccccn3c2/N=C/c2ccccc2)ccc1O,-2,16,-5,-10,0,25
COc1cccc(-c2nnc3sc(C4CCCCC4)nn23)c1,0,-15,38,37*,-2,-4
Cc1nn(-c2ccccc2)c(OC(=O)c2cccs2)c1S(=O)(=O)c1ccccc1,-5,3,-2,36,-2,11
COC(=O)c1cc2c(=O)c3ccccc3oc2nc1/C=C/N(C)C,3,·,-6,-5,7.7*,-10
C#CC(=O)N(c1cccc(OC)c1)C(C(=O)NC1CCCC1)c1cccs1 (stereo not drawn),-1,29,331*,-1,1,-12
CCN(CC(=O)Nc1c(F)cccc1F)C(=O)CNC(=O)c1cccc(C)c1,-3,3,8,16,-3,-7
O=C(COc1ccc2c3c(c(=O)oc2c1)CCC3)NCCCN1CCCC1=O,0,16,3,-10,11*,-7
Cc1c(NC(=O)CSc2nnnn2Cc2ccccc2)c(=O)n(-c2ccccc2)n1C,-7,18,11,10,-5,3
CCOC(=O)C1(Cc2cccc(OC)c2)CCN(Cc2cccn2-c2nccs2)CC1,-1,17,1,39*,1,-14
CCOc1ccc(N=c2oc3cc(O)ccc3cc2C(=O)NCC2CCCO2)cc1 (stereo not drawn),-2,16,357*,52,-3,-8
CCCCCC(=O)N(O)C1CC(=O)N(c2ccccc2)C1=O (stereo not drawn),1,-4,130,4,8.1*,-16
Cc1ccc(S(=O)(=O)N(C)CC(=O)Nc2cc(C)ccn2)cc1,·,3,-8,·,·,-17
CC(C)Oc1ccc2c3c(c(=O)oc2c1)CCC3,-2,46,0,-2,8.6*,-20
SMILES,IMP-1 inhibitor,NALP3 yeast inh,Mot1-301 SUMO,NALP1 inh,VIM-2 inh,PolyA inhibitor
CCCC(=O)Nc1ccccc1NC(C)=O,5.3*,4,55,4,-1,2
Cc1nnc(SCc2nc3ccccc3s2)n1-c1ccccc1,-3,14,-9,5,0,11
CN1CCN(c2nc(C#N)cc(-c3ccccc3)n2)CC1,2,4,19,24*,5,13
O=C(NCCCN1CCCC1=O)c1c(O)nc2ccccn2c1=O,-1,-6,0,9,0,5
CN(C(=O)c1cc(S(=O)(=O)N2CCOCC2)cs1)c1ccccc1,-4,-4,6,-8,-2,11
COc1ccc(-c2coc3c(C)c4oc(=O)c(CCC(=O)O)c(C)c4cc23)cc1,-1,-6,9,-16,11*,16
COc1cc(/C=N/NC2=NCCCCC2)ccc1O,-3,-9,36,-40,-2,-6
COc1ccc(S(=O)(=O)N2CCCC(C(=O)NCc3ccncc3)C2)cc1Cl (stereo not drawn),0,-1,-11,26*,-2,-20
Cc1ccc(NC(=O)C(=O)NCCCN2CCCC2=O)cc1,·,17,433*,·,·,0
CC(=O)NN1C(=O)c2ccc(Oc3cccc([N+](=O)[O-])c3)cc2C1=O,6.0*,18,220,1,6,28
O=C(NCc1cccc(C(F)(F)F)c1)C1CCCN(c2cnccn2)C1 (stereo not drawn),0,-6,2,22,-1,16
Cn1c(CNC(=O)c2ccc3c(c2)OCO3)nnc1SCC(=O)Nc1ccccc1F,-4,17,43,-11,-2,23
O=C1CS/C(=C/C(=O)c2ccccc2)N1,0,46,1,-8,0,16
CS(=O)(=O)Nc1ccc(-c2ccc(/C=C3\SC(N)=NC3=O)o2)cc1,0,16,6,35,8.8*,16
CCN(CC)CCCNC(=O)CCC(=O)Nc1ccc2nc(N3CCCCC3)cc(C)c2c1,-3,13,889*,3,-1,-7
COc1ccccc1C(=O)N/C(=C/c1ccco1)C(=O)Nc1cccc(C(=O)O)c1,-4,-8,1,3,-5,7
CC(=O)N(c1ccccc1)C1SC(=O)N(c2ccccc2)C1=O (stereo not drawn),6.5*,14,-19,-1,3,14
CCOc1cc(CNc2ccccc2)cc(Br)c1OCc1ccc(F)cc1,-3,3,4,43*,-4,-8
Cc1ccccc1S(=O)(=O)N1CCN(C)CC1,-4,19,-3,-2,-1,0
Cc1cc(=O)[nH]c2c(N=Nc3ccc(O)cc3)c(N)nn12,6.4*,·,·,0,2,-10
Cc1nc2c(sc(=S)n2Cc2ccco2)c(=O)n1CC(=O)Nc1ccccc1F,6.0*,6,-5,5,-2,28
COc1cc(C=O)ccc1OCCSc1ccc(C)cc1,-2,18,-7,·,-2,-1
Cc1ccc(OCC(=O)Nc2ccc(S(=O)(=O)N3CCOCC3)cc2)c(Br)c1,-2,11,-6,7,1,-12
CCN(CC)CCN(CC(=O)Nc1c(C)cc(C)cc1C)C(=O)c1ccccc1,-3,7,-14,-5,-1,-4
